Laboratory results as given in paper PMC2661818 (Psychopharmacology, 2008).
Structures can show the parent of a compound that is named as a salt. Where two headings read alike, the source gives them in different places.

How the values were obtained:
[1] = tested on: rats discriminating cocaine injections; conditions: cited from earlier work; for Cocaine-like responding (partial): ref Witkin et al. 1991; for Substitution for the cocaine cue: reduced training dose (3.0 mg/kg cocaine), ref Terry et al. 1994
[2] = tested on: rats trained to discriminate 10 mg/kg cocaine, IP from saline; type: in vivo, Sprague—Dawley rats; conditions: for Maximal levels of cocaine responding: in each/all rearing groups (BMS, AFR, LMS); for Maximal cocaine responding: SEM in parentheses
Method in brief: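 Adult Sprague–Dawley rats (6 per rearing condition per sex) from BMS, LMS or AFR rearing, trained at 10 mg/kg IP (15-min pretreatment) vs saline. Tests: 10 consecutive responses on either manipulandum gave a pellet. Novel training-drug doses (0.56–18 mg/kg) in random order; pretreatment 1–120 min. Group mean % drug responding: ≥80% full, ≤20% saline-like. Rates as % of vehicle.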

[3] = Plasma cocaine assessment by LC/MS/MS; type: in vivo, Sprague—Dawley rats; conditions: males, 10 mg/kg IP
rats = conditions: ref Moffett et al. (2006a), cited from earlier work
c-Fos = assay: Cocaine-induced c-Fos expression; type: in vivo, Sprague—Dawley rats; conditions: 10 mg/kg IP, 14 days
[4] = rat, IP injection, cited from earlier work
[5] = females, all rearing conditions

## Oc1cc2c(cc1O)C(c1ccccc1)CNCC2 (stereo not shown) [SKF38393, SKF38393 hydrobromide]
[1]; 10 mg/kg cocaine training dose
  Cocaine-like responding (partial): 20–80%
[1]
  Substitution for the cocaine cue: substitute fully
[2]; [5]
  Effect on rate of responding: dose dependently decreased
[2]; females
  Maximal levels of cocaine responding: approximately 50%
[2]; males, AFR and LMS, 18 mg/kg
  Generalization profile: partial generalization
[2]; males, AFR
  Maximal cocaine responding: 81.41%
[2]; males, BMS and AFR groups, 32 mg/kg
  Rates of responding (disrupted): < 0.20 mean responses per second
[2]; males, BMS
  Maximal cocaine responding: 95.68%
[2]; males, LMS
  Maximal cocaine responding: 83.52%
[2]; males, all rearing conditions
  Effect on rate of responding: dose-dependent decreases in rates
[2]; males, all rearing conditions, 10 mg/kg
  Generalization profile: partial generalization

## Fc1ccc(C(OCCN2CCN(CCCc3ccccc3)CC2)c2ccc(F)cc2)cc1 [GBR12909, GBR12909 bismesylate hydrate]
[2]; females, AFR
  Doses producing more cocaine-like responding: 5.6 to 18 mg/kg
  Maximal cocaine responding: 80.28%
[2]; females, BMS
  Maximal cocaine responding: 99.64%
[2]; females, LMS
  Doses producing more partial responding: 3.2 to 10 mg/kg
  Maximal cocaine responding: 83.39%
[2]; [5]
  Effect on rate of responding: dose dependently decreased
[2]; males, AFR, two lowest doses (1.0–3.2 mg/kg)
  Generalization profile: partial cocaine responding
[2]; males, BMS and LMS, two lowest doses (1.0–3.2 mg/kg)
  Generalization profile: saline responding
[2]; males, all rearing conditions
  Effect on rate of responding: dose dependently decreased rate of responding

## COC(=O)[C@H]1[C@@H](OC(=O)c2ccccc2)C[C@@H]2CC[C@H]1N2C [cocaine, Cocaine hydrochloride]
[3]
  Plasma cocaine levels, effect of time: decreasing from 15 to 60 min
rats; BMS rats
  Self-administration: did not self administer cocaine above saline levels at any dose tested
rats; LMS rats
  Dose at which self-administration was acquired: 0.0625 mg/kg/infusion
[2]; [5]
  Effect on rate of responding: dose dependently decreased rate of responding
[2]; males, all rearing conditions
  Effect on rate of responding: did not have an effect on rate of responding
[2]; novel doses 0.56–18 mg/kg, all groups
  Cocaine-appropriate responding as a function of dose: dose-dependent increases in cocaine-appropriate responding
c-Fos; AFR females, NAcc Core and central CPu
  Fos-IR, cocaine- vs saline-treated: significantly greater Fos-IR
c-Fos; AFR males, central and dorsomedial CPu
  c-Fos expression, cocaine- vs saline-treated: trend for significantly greater c-Fos expression
c-Fos; BMS males and females, any brain region examined
  c-Fos expression, cocaine- vs saline-treated: never statistically significant differences
c-Fos; LMS males, ICjM
  c-Fos, cocaine- vs saline-treated: showed significance
[4]; ref Misra et al. 1974
  Time to peak plasma: 4 h
[4]; ref Nayak et al. 1976
  Elimination half-life (t1/2): 48 to 60 min

## CCCN1CCC[C@@H]2Cc3n[nH]cc3C[C@H]21 [quinpirole, quinpirole hydrochloride]
[1]; 10 mg/kg cocaine training dose, ref Barrett and Appel 1989, Callahan et al. 1991, Callahan and Cunningham 1993
  Generalization to the cocaine cue: full generalization
[1]; 10 mg/kg cocaine training dose
  Cocaine-like responding (partial): 20–80%
[1]
  Substitution for the cocaine cue: substitute fully
[2]; females, all groups, doses of 0.061–0.18 mg/kg
  Generalization profile: intermediate levels of responding
[2]; [5]
  Effect on rate of responding: dose dependently decreased
[2]; females
  Maximal levels of cocaine responding: ~80%
[2]; males, LMS, all doses except 0.125 mg/kg
  Generalization profile: only partial generalization
[2]; males, all rearing conditions
  Effect on rate of responding: dose dependently decreased the number of responses
